# Data as given in ChEMBL document CHEMBL3351339, “Delineation of the role of glycosylation in the cytotoxic properties of quercetin using novel assays in living vertebrates” (J Nat Prod, 2014).
# The source made the active and inactive calls. No cut-off for these calls is given here.
# Tests used:
# [1] = species: Danio rerio; experiment: Teratogenic effect in zebrafish assessed as developmental toxicity at 40 to 80 uM after 72 hrs by microscopy; assay type: organism-based; settings: in vivo
# How it was run: (§1)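 Fertilized eggs were exposed from the eight-cell stage, 8 per well, at 31 °C for 72 h. Development, malformations and survival were then recorded by microscopy.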
# [2] = species: Danio rerio; experiment: Teratogenic effect in zebrafish assessed as abnormal development of yolk sac at 160 uM after 72 hrs by microscopy; assay type: toxicity, organism-based; settings: in vivo; how it was run: as §1
# [3] = system: HCT-116; experiment: Cytotoxicity against human HCT116 cells at 1.25 to 20 uM after 96 hrs by MTT assay; assay type: functional, cell-based
# How it was run: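 HCT116 cells in DMEM with 10% FBS, seeded at 4 × 10^3 per well and left overnight at 37 °C. Treated in 1% FBS–DMEM for 96 h, then MTT for 3 h. Formazan dissolved in DMSO, absorbance read at 570 nm. DMSO vehicle control. Two independent assays, mean ± SD.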
# [4] = system: Cancer cell lines; experiment: Antitumor activity against human HCT116 cells xenografted in 48 hpf zebrafish embryo assessed as inhibition of cancer cell proliferation at 80 uM treated for 4 days; assay type: functional, cell-based
# How it was run: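 HCT116 cells labelled with 2 μg/mL DiI were injected into the yolk sac of 48 hpf embryos. Embryos were held singly in E3 without methylene blue with compound (80 μM), 10 μM API-H7 as positive control or DMSO, at 31 °C for 96 h, 8 per group. Larvae were dissociated with collagenase/dispase for 2 h at 37 °C, fixed in paraformaldehyde, and fluorescent cells counted by microscopy. Two independent assays.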
# [5] = species: Danio rerio; experiment: Teratogenic effect in zebrafish assessed as slow heartbeat at 160 uM after 72 hrs by microscopy; assay type: organism-based; settings: in vivo; how it was run: as §1
# [6] = (§2) Drug metabolism assessed as zebrafish intestinal beta-glucosidase-mediated deglycosylation of compound at 80 uM after 2.5 hrs by resorufin-beta-D-glucopyranoside-based fluorescence assay; assay type: ADME, Danio rerio; settings: 2.5 h, 80 µM
# How it was run: (§3)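 Larvae at 7 dpf (24 per well) were incubated in E3 without methylene blue with Res-β-Glc probe at 400 μM, with or without 80 μM compound, for 2.5 h at 31 °C, then washed. Larvae showing reduced fluorescence against probe-alone larvae were counted by microscopy (n = 3, SD). Lysates were also read at ex 570/em 610 nm.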
# [7] = species: Danio rerio; experiment: Teratogenic effect in zebrafish assessed as delayed hatching at 160 uM after 72 hrs by microscopy; assay type: organism-based; settings: in vivo; how it was run: as §1
# [8] = species: Danio rerio; experiment: Teratogenic effect in zebrafish assessed as abnormal heart at 160 uM after 72 hrs by microscopy; assay type: organism-based; settings: in vivo; how it was run: as §1
# [9] = species: Danio rerio; experiment: Teratogenic effect in zebrafish assessed as skeletal deformities at 160 uM after 72 hrs by microscopy; assay type: organism-based; settings: in vivo; how it was run: as §1
# [10] = species: Danio rerio; experiment: Teratogenic effect in zebrafish assessed as abnormal head at 160 uM after 72 hrs by microscopy; assay type: organism-based; settings: in vivo; how it was run: as §1
# [11] = system: HCT-116; experiment: Induction of apoptosis in human HCT116 cells assessed as PARP cleavage at 20 uM after 72 hrs by immunoblotting; assay type: functional, cell-based
# How it was run: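 HCT116 cells were treated with 20 μM compound for 72 h and lysed in ice-cold buffer with PMSF and protease inhibitors. Protein in the cleared supernatant was measured by BCA, and PARP cleavage was detected by western blot with actin as reference.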
# [12] = system: Danio rerio; experiment: Teratogenic effect in zebrafish assessed as heart sac edema at 160 uM after 72 hrs by microscopy; assay type: organism-based; settings: in vivo; how it was run: as §1
# [13] = system: beta-glucosidase; experiment: as §2; assay type: ADME, Danio rerio; settings: zebrafish intestinal beta-glucosidase, probe resorufin-beta-D-glucopyranoside, read-out: Drug metabolism; how it was run: as §3
# [14] = Drug metabolism assessed as zebrafish intestinal beta-glucosidase-mediated formation of quercetin at 80 uM after 2.5 hrs by resorufin-beta-D-glucopyranoside-based fluorescence assay; assay type: ADME, Danio rerio; how it was run: as §3
# [15] = Drug metabolism assessed as zebrafish intestinal beta-glucosidase-mediated formation of quercetin after 2.5 hrs by resorufin-beta-D-glucopyranoside-based fluorescence assay; assay type: ADME, Danio rerio; how it was run: as §3
# [16] = system: Cancer cell lines; experiment: Antitumor activity against human HCT116 cells xenografted in 48 hpf zebrafish embryo assessed as inhibition of cancer cell proliferation compound treated for 4 days; assay type: functional, cell-based
Structure (SMILES),Activity [1],Activity [2],Activity [3],Activity [4],Activity [5],Drug metabolism [6],Activity [7],Activity [8],Activity [9],Activity [10],Activity [11],Activity [12],"metabolised at 2.5 h, 80 µM [13] [%]",Drug metabolism [14],Drug metabolism [15],Activity [16]
O=c1c(O)c(-c2ccc(O)c(O)c2)oc2cc(O)cc(O)c12 [QUERCETIN],Non-toxic,Non-toxic,Active,Active,Non-toxic,metabolite_notdetected,Non-toxic,Non-toxic,Non-toxic,Non-toxic,Active,Non-toxic,,,,
O=c1c(O)c(-c2ccc(O[C@@H]3O[C@H](CO)[C@@H](O)[C@H](O)[C@H]3O)c(O)c2)oc2cc(O)cc(O)c12 [SPIRAEOSIDE],Non-toxic,31.25%,Active,inactive,31.25%,,31.25%,31.25%,31.25%,31.25%,Active,31.25%,45,,,
C[C@@H]1O[C@@H](Oc2c(-c3ccc(O)c(O)c3)oc3cc(O)cc(O)c3c2=O)[C@H](O)[C@H](O)[C@H]1O,,,Active,inactive,,,,,,,,,,,,
O=c1c(O[C@@H]2O[C@H](CO)[C@@H](O)[C@H](O)[C@H]2O)c(-c2ccc(O)c(O)c2)oc2cc(O)cc(O)c12 [ISOQUERCETIN],Non-toxic,Non-toxic,Active,Active,Non-toxic,,Non-toxic,Non-toxic,Non-toxic,Non-toxic,Active,Non-toxic,57,metabolite_detected,Dose-dependent effect,Dose-dependent effect
O=c1c(O[C@@H]2O[C@H](CO)[C@H](O)[C@H](O)[C@H]2O)c(-c2ccc(O)c(O)c2)oc2cc(O)cc(O)c12,,,Active,inactive,,,,,,,,,,,,
